Source: ChEMBL document CHEMBL4038334, “Coumarin versus Chromone Monoamine Oxidase B Inhibitors: Quo Vadis?” (J Med Chem, 2017)

How the values were obtained:
[1] = molecular target: T1, Amine oxidase [flavin-containing] B (Homo sapiens, UniProt P27338); assay: biochemical; assay type: cell-based
T1 sequence (P27338 whole entry): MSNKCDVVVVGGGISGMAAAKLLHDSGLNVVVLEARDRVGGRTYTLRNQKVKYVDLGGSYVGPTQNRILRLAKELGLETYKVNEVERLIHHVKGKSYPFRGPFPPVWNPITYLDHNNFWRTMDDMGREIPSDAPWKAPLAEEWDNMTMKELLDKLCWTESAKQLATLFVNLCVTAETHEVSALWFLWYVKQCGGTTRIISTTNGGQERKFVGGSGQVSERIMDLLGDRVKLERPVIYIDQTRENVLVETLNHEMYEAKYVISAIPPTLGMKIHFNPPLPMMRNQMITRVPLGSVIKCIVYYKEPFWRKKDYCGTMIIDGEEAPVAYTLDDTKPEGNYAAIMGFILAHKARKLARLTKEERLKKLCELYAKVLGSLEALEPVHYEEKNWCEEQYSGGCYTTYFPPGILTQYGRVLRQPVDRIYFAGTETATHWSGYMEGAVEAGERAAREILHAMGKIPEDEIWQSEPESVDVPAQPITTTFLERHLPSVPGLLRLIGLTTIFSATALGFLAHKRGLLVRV

[2] = molecular target: T2, Amine oxidase [flavin-containing] A (Homo sapiens, UniProt P21397); assay: Inhibition of human recombinant microsomal MAOA expressed in baculovirus infected BTI-TN-5B1- 4 cells using p-tyramine as substrate assessed as decrease in H2O2 production at 100 uM after 15 mins by amplex red-based fluorescence assay; conditions: 0.25 h
T2 sequence (P21397 whole entry): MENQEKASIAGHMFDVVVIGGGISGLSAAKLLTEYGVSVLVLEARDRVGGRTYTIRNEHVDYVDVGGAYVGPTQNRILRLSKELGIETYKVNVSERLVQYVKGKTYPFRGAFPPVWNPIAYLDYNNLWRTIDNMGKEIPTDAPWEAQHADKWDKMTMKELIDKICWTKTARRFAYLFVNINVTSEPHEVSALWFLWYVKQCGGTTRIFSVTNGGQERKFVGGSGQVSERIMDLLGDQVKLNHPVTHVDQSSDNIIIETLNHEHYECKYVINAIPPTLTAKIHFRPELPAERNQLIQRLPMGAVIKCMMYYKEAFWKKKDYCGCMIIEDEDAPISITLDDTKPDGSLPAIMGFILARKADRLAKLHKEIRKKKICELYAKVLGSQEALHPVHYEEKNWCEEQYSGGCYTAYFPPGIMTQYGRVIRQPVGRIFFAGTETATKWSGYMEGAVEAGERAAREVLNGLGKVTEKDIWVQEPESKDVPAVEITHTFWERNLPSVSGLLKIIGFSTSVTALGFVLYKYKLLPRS

[3] = species on record: Homo sapiens; assay: Selectivity index, ratio of IC50 for human recombinant microsomal MAOA to IC50 for human recombinant microsomal MAOB
[4] = molecular target: T1, Amine oxidase [flavin-containing] B; assay: Reversible inhibition of human recombinant microsomal MAOB expressed in baculovirus infected BTI-TN-5B1- 4 cells assessed as decrease in H2O2 production at 12.5 nM after 60 mins by amplex red-based fluorescence assay; conditions: 1 h, 0.0125 µM
[5] = molecular target: T1, Amine oxidase [flavin-containing] B; assay: Noncompetitive inhibition of human recombinant microsomal MAOB expressed in baculovirus infected BTI-TN-5B1- 4 cells using p-tyramine as substrate assessed as decrease in H2O2 production by Lineweaver-Burk plot analysis
In short: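 Substrate-dependent kinetic experiments on hMAO-B. Inhibition mode was read from Lineweaver-Burk plots, and Ki was calculated from the corresponding Dixon plots.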

[6] = molecular target: T1, Amine oxidase [flavin-containing] B; assay: Binding affinity to human recombinant microsomal MAOB expressed in baculovirus infected BTI-TN-5B1- 4 cells assessed as decrease in H2O2 production at 12.5 nM after 15 mins by amplex red-based fluorescence assay; conditions: 0.25 h, 0.0125 µM
[7] = molecular target: T1, Amine oxidase [flavin-containing] B; assay: Reversible inhibition of human recombinant microsomal MAOB expressed in baculovirus infected BTI-TN-5B1- 4 cells assessed as decrease in H2O2 production at 40 nM after 15 mins by amplex red-based fluorescence assay; conditions: 0.25 h, 0.04 µM

SMILES	IC50 [1]	inhibition (INH) [2]	Ratio IC50 [3]	inhibition (INH) [4]	Ki [5]	Activity [6]	inhibition (INH) [7]
Cc1ccc(NC(=O)c2cc3cc(C)ccc3oc2=O)cc1	13.9 nM	Not Active	> 7190				
Cc1ccc2oc(=O)c(C(=O)Nc3ccccc3)cc2c1	15.3 nM	Not Active	> 6530				
COc1ccc2occ(C(=O)Nc3ccccc3)c(=O)c2c1	41.8 nM	Not Active	> 2390				
COc1ccc2oc(=O)c(C(=O)Nc3cccc(O)c3)cc2c1	229 nM	Not Active	> 447				
Cc1ccc2occ(C(=O)Nc3ccc(O)cc3)c(=O)c2c1	513 nM	Not Active	> 195				
COc1ccc2oc(=O)c(C(=O)Nc3ccccc3)cc2c1	5.95 nM	Not Active	> 16800				
Cc1ccc2oc(=O)c(C(=O)Nc3cccc(Cl)c3)cc2c1	5.07 nM	Not Active	> 19700	Active	1.17 nM	Active	
Cc1ccc2occ(C(=O)Nc3ccccc3)c(=O)c2c1	21.4 nM	Not Active	> 4680				
COc1ccc2occ(C(=O)Nc3cccc(O)c3)c(=O)c2c1	113 nM	Not Active	> 881				
COc1ccc2occ(C(=O)Nc3ccc(C)cc3)c(=O)c2c1	211 nM	Not Active	> 474				
Cc1ccc(NC(=O)c2coc3ccc(C)cc3c2=O)cc1	152 nM	Not Active	> 660				
Cc1ccc2oc(=O)c(C(=O)Nc3ccc(Cl)cc3)cc2c1	11.1 nM	Not Active	> 9030				
Cc1ccc2occ(C(=O)Nc3ccc(Cl)cc3)c(=O)c2c1	45.4 nM	Not Active	> 2200				
COc1ccc2oc(=O)c(C(=O)Nc3cccc(Cl)c3)cc2c1	9.03 nM	Not Active	> 11100				
Cc1cccc(NC(=O)c2coc3ccc(C)cc3c2=O)c1	17.1 nM	Not Active	> 5850				
Cc1ccc2occ(C(=O)Nc3cccc(O)c3)c(=O)c2c1	78.2 nM	Not Active	> 1280				
COc1ccc2occ(C(=O)Nc3cccc(C)c3)c(=O)c2c1	21.8 nM	Not Active	> 4590				
COc1ccc2occ(C(=O)Nc3cccc(Cl)c3)c(=O)c2c1	3.94 nM	Not Active	> 25400				
COc1ccc2oc(=O)c(C(=O)Nc3cccc(C)c3)cc2c1	47.2 nM	Not Active	> 2120				
COc1ccc2occ(C(=O)Nc3ccc(O)cc3)c(=O)c2c1	674 nM	Not Active	> 148				
COc1ccc2oc(=O)c(C(=O)Nc3ccc(O)cc3)cc2c1		Not Active					
COc1ccc2oc(=O)c(C(=O)Nc3ccc(Cl)cc3)cc2c1	18.9 nM	Not Active	> 5290				
Cc1ccc2occ(C(=O)Nc3cccc(Cl)c3)c(=O)c2c1	4.2 nM	Not Active	> 23800	Active	2.69 nM	Active	
Cc1ccc2oc(=O)c(C(=O)Nc3cccc(O)c3)cc2c1	45.4 nM	Not Active	> 2200				
COc1ccc2occ(C(=O)Nc3ccc(Cl)cc3)c(=O)c2c1	10.3 nM	Not Active	> 9700				
Cc1ccc2oc(=O)c(C(=O)Nc3ccc(O)cc3)cc2c1	622 nM	Not Active	> 161				
COc1ccc2oc(=O)c(C(=O)Nc3ccc(C)cc3)cc2c1	19.4 nM	Not Active	> 5150				
Cc1cccc(NC(=O)c2cc3cc(C)ccc3oc2=O)c1	7.52 nM	Not Active	> 13300				
C[C@H](NCc1ccc(OCc2cccc(F)c2)cc1)C(N)=O [SAFINAMIDE]		Not Active					Active
